Laboratory results reported in ChEMBL document CHEMBL2417507, “Synthesis and bioevaluation of some new isoniazid derivatives” (Bioorg Med Chem, 2013).
≈ marks a conversion by molar mass, not a printed value. Calls of active or inactive are those of the source. The rule behind the calls is not given here.

Tests used:
[1] = system: HCT-8; experiment: Cell cycle arrest in human HCT8 cells assessed as accumulation at G2/M phase at 50 ug/mL after 24 hrs by propidium iodide staining-based flow cytometric analysis (reference value: 13.83%); format: ADME; conditions: hct-8, 24 h
[2] = system: HCT-8; experiment: Cell cycle arrest in human HCT8 cells assessed as accumulation at S phase at 50 ug/mL after 24 hrs by propidium iodide staining-based flow cytometric analysis (reference value: 39.43%); format: ADME; conditions: hct-8, 24 h
[3] = Induction of apoptosis in human HCT8 cells assessed as viable cells at 50 ug/mL after 24 hrs by Annexin V-FITC and propidium iodide staining-based flow cytometric analysis (reference value: 87.7%); format: cell-based, HCT-8; conditions: read-out: Activity
[4] = system: HCT-8; experiment: Induction of apoptosis in human HCT8 cells assessed as early apoptotic cells at 50 ug/mL after 24 hrs by Annexin V-FITC and propidium iodide staining-based flow cytometric analysis (reference value: 1.57%); format: cell-based; conditions: hct-8, 24 h
[5] = system: HCT-8; experiment: Induction of apoptosis in human HCT8 cells assessed as late apoptotic cells at 50 ug/mL after 24 hrs by Annexin V-FITC and propidium iodide staining-based flow cytometric analysis (reference value: 2.97%); format: cell-based; conditions: hct-8, 24 h
[6] = system: HCT-8; experiment: Induction of apoptosis in human HCT8 cells assessed as necrotic cells at 50 ug/mL after 24 hrs by Annexin V-FITC and propidium iodide staining-based flow cytometric analysis (reference value: 7.73%); format: cell-based; conditions: hct-8, 24 h
[7] = system: Acinetobacter baumannii; experiment: Antibacterial activity against Acinetobacter baumannii 247 assessed as growth inhibition at 1 mg/mL after 24 hrs by agar-disk diffusion technique; format: functional, organism-based
Summary of the method: (§1)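 Agar-disk diffusion, adapted: plates seeded with 0.5 McFarland suspension prepared from 24 h cultures; 5 µL of a 1 mg/mL compound solution spotted onto the seeded solid medium; incubated 24 h at 37 °C. Stocks made in DMSO.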

[8] = system: Acinetobacter baumannii; experiment: Antibacterial activity against Acinetobacter baumannii 192 assessed as growth inhibition at 1 mg/mL after 24 hrs by agar-disk diffusion technique; format: functional, organism-based; summary of the method: as §1
[9] = system: Acinetobacter baumannii; experiment: Antibacterial activity against Acinetobacter baumannii 136 assessed as growth inhibition at 1 mg/mL after 24 hrs by agar-disk diffusion technique; format: functional, organism-based; summary of the method: as §1
[10] = system: Acinetobacter baumannii; experiment: Antibacterial activity against Acinetobacter baumannii 135 assessed as growth inhibition at 1 mg/mL after 24 hrs by agar-disk diffusion technique; format: functional, organism-based; summary of the method: as §1
[11] = system: Acinetobacter baumannii; experiment: Antibacterial activity against Acinetobacter baumannii 125 assessed as growth inhibition at 1 mg/mL after 24 hrs by agar-disk diffusion technique; format: functional, organism-based; summary of the method: as §1
[12] = system: Enterococcus faecalis; experiment: Antibacterial activity against Enterococcus faecalis 2920 assessed as growth inhibition at 1 mg/mL after 24 hrs by agar-disk diffusion technique; format: functional, organism-based; summary of the method: as §1
[13] = system: Pseudomonas putida; experiment: Antibacterial activity against Pseudomonas putida 160 assessed as growth inhibition at 1 mg/mL after 24 hrs by agar-disk diffusion technique; format: functional, organism-based; summary of the method: as §1
[14] = system: Pseudomonas aeruginosa; experiment: Antibacterial activity against Pseudomonas aeruginosa 1144 assessed as growth inhibition at 1 mg/mL after 24 hrs by agar-disk diffusion technique; format: functional, organism-based; summary of the method: as §1
[15] = system: Pseudomonas aeruginosa; experiment: Antibacterial activity against Pseudomonas aeruginosa ATCC 27853 assessed as growth inhibition at 1 mg/mL after 24 hrs by agar-disk diffusion technique; format: functional, organism-based; summary of the method: as §1
[16] = system: Klebsiella pneumoniae; experiment: Antibacterial activity against Klebsiella pneumoniae 1756 assessed as growth inhibition at 1 mg/mL after 24 hrs by agar-disk diffusion technique; format: functional, organism-based; summary of the method: as §1
[17] = system: Proteus mirabilis; experiment: Antibacterial activity against Proteus mirabilis 1751 assessed as growth inhibition at 1 mg/mL after 24 hrs by agar-disk diffusion technique; format: functional, organism-based; summary of the method: as §1
[18] = system: Morganella morganii; experiment: Antibacterial activity against Morganella morganii 2810 assessed as growth inhibition at 1 mg/mL after 24 hrs by agar-disk diffusion technique; format: functional, organism-based; summary of the method: as §1
[19] = system: Citrobacter koseri; experiment: Antibacterial activity against Citrobacter koseri 1742 assessed as growth inhibition at 1 mg/mL after 24 hrs by agar-disk diffusion technique; format: functional, organism-based; summary of the method: as §1
[20] = system: Enterobacter cloacae; experiment: Antibacterial activity against Enterobacter cloacae 1845 assessed as growth inhibition at 1 mg/mL after 24 hrs by agar-disk diffusion technique; format: functional, organism-based; summary of the method: as §1
[21] = system: Radical scavenging activity; experiment: Antioxidant activity assessed as DPPH radical scavenging activity at 0.1 mg/mL after 30 mins under dark conditions by spectrophotometric analysis relative to control; format: functional
Summary of the method: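 Compounds dissolved in methanol at 0.1 mg/mL; 0.2 mL mixed with 1.8 mL of 2 × 10^-4 M DPPH in methanol and kept in the dark 30 min. Absorbance read at 517 nm. The blank was DPPH plus methanol. TAC (%) = (Abs initial − Abs 30 min)/Abs initial × 100.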

[22] = system: HCT-8; experiment: Cell cycle arrest in human HCT8 cells assessed as accumulation at G0/G1 phase at 50 ug/mL after 24 hrs by propidium iodide staining-based flow cytometric analysis (reference value: 46.43%); format: ADME; conditions: hct-8, 24 h
[23] = system: HCT-8; experiment: Decrease in NAT2 gene expression in human HCT8 cells at 50 ug/mL after 24 hrs by RT-PCR analysis; format: ADME, cell-based; conditions: hct-8, 24 h
[24] = system: Escherichia coli; experiment: Antibacterial activity against Escherichia coli 1777 assessed as growth inhibition at 1 mg/mL after 24 hrs by agar-disk diffusion technique; format: functional, organism-based; summary of the method: as §1
[25] = system: Mycobacterium tuberculosis; experiment: Antimycobacterial activity against Mycobacterium tuberculosis after 8 days by micro plate Alamar Blue assay; format: functional; conditions: 192 h
Summary of the method: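 Clinical M. tuberculosis strain grown in Middlebrook 7H9 broth. Compounds were dissolved in DMSO and serially diluted twofold on the plate, final 25 to 0.012 µg/mL. Plates were sealed and held 8 days at 37 °C. Alamar Blue with 10% Tween 80 (1:1) was then added for another 24 h at 37 °C. MIC was the lowest concentration preventing the blue-to-pink change.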

[26] = system: HCT-8; experiment: Increase in NAT1 gene expression in human HCT8 cells at 50 ug/mL after 24 hrs by RT-PCR analysis; format: ADME, cell-based; conditions: hct-8, 24 h
[27] = system: HCT-8; experiment: Increase in NAT2 gene expression in human HCT8 cells at 50 ug/mL after 24 hrs by RT-PCR analysis; format: ADME, cell-based; conditions: hct-8, 24 h
[28] = system: Pseudomonas aeruginosa; experiment: Antibacterial activity against Pseudomonas aeruginosa 165 assessed as growth inhibition at 1 mg/mL after 24 hrs by agar-disk diffusion technique; format: functional, organism-based; summary of the method: as §1
[29] = system: HCT-8; experiment: Decrease in NAT1 gene expression in human HCT8 cells at 50 ug/mL after 24 hrs by RT-PCR analysis; format: ADME, cell-based; conditions: hct-8, 24 h
[30] = system: Acinetobacter baumannii; experiment: Antibacterial activity against Acinetobacter baumannii 122 assessed as growth inhibition at 1 mg/mL after 24 hrs by agar-disk diffusion technique; format: functional, organism-based; summary of the method: as §1
[31] = system: Staphylococcus aureus; experiment: Antibacterial activity against Staphylococcus aureus assessed as growth inhibition at 1 mg/mL after 24 hrs by agar-disk diffusion technique; format: functional, organism-based; summary of the method: as §1
[32] = system: Staphylococcus hominis; experiment: Antibacterial activity against Staphylococcus hominis 1813 assessed as growth inhibition at 1 mg/mL after 24 hrs by agar-disk diffusion technique; format: functional, organism-based; summary of the method: as §1

Compound	Activity [1] [%]	Activity [2] [%]	viability at 24 h, 50 ug/mL [3] [%]	Activity [4] [%]	Activity [5] [%]	Activity [6] [%]	growth inhibition (GI) [7]	growth inhibition (GI) [9]	growth inhibition (GI) [10]	growth inhibition (GI) [13]	growth inhibition (GI) [14]	growth inhibition (GI) [15]	growth inhibition (GI) [16]	growth inhibition (GI) [17]	growth inhibition (GI) [18]	growth inhibition (GI) [20]	TAC [21] [%]	Activity [22] [%]	Activity [23]	MIC [25] [µg/mL]	also measured
CCOc1ccc(/C=C/C(N)=S)cc1	15.41	22.57	70.1	1.56	13.6	14.8	inactive	Active	Active	Active	Active	Active	inactive	Active	Active	Active	37.9	61.33	Toxic	–	growth inhibition (GI) [8]: Active; growth inhibition (GI) [11]: inactive; growth inhibition (GI) [12]: Active; growth inhibition (GI) [19]: Active
CCOc1ccc(/C=C/C(N)(S)NNC(=O)c2ccncc2)cc1 (stereo unspecified)	17.5	22.43	44.2	5.81	21.6	28.3	–	Active	Active	Active	Active	inactive	inactive	–	inactive	inactive	25.7	58.14	–	0.781 (≈ 2.27 µM)	growth inhibition (GI) [24]: inactive; Activity [26]: Toxic; Activity [27]: Toxic
COc1ccc(/C=C/C(N)(S)NNC(=O)c2ccncc2)cc1 (stereo unspecified)	13.78	37.52	70.7	1.29	9.83	18.2	–	Active	Active	Active	Active	–	–	inactive	–	Active	14	48.85	Toxic	1.56 (≈ 4.73 µM)	growth inhibition (GI) [28]: Active; Activity [29]: Toxic
NNC(=O)c1ccncc1 [ISONIAZID]	15.01	38.48	71.5	1.95	8.56	17.9	inactive	–	Active	–	inactive	inactive	inactive	inactive	inactive	Active	90	44.12	Toxic	0.098 (≈ 0.715 µM)	growth inhibition (GI) [8]: Active; growth inhibition (GI) [11]: inactive; growth inhibition (GI) [30]: inactive; growth inhibition (GI) [12]: inactive; growth inhibition (GI) [28]: inactive; growth inhibition (GI) [24]: inactive; growth inhibition (GI) [19]: inactive; growth inhibition (GI) [31]: inactive; growth inhibition (GI) [32]: inactive; Activity [29]: Toxic
Cc1ccc(/C=C/C(N)=S)cc1	47.84	26.63	59.8	7.11	14.7	18.4	inactive	Active	Active	Active	Active	inactive	inactive	inactive	inactive	–	25.7	24.16	Toxic	–	growth inhibition (GI) [11]: inactive; growth inhibition (GI) [28]: inactive; Activity [29]: Toxic
NC(S)(/C=C/c1ccccc1)NNC(=O)c1ccncc1 (stereo unspecified)	18.72	25.9	67.9	0.95	12.2	18.9	–	Active	Active	Active	Active	Active	–	–	–	Active	88.2	59.95	–	0.391 (≈ 1.3 µM)	growth inhibition (GI) [8]: Active; growth inhibition (GI) [19]: Active; growth inhibition (GI) [31]: Active; growth inhibition (GI) [32]: Active; Activity [26]: Toxic; Activity [27]: Toxic
Cc1ccc(/C=C/C(N)(S)NNC(=O)c2ccncc2)cc1 (stereo unspecified)	11.15	13.1	54.3	1.16	16	28.5	inactive	Active	Active	Active	Active	inactive	–	inactive	–	Active	12.5	72.35	–	0.781 (≈ 2.48 µM)	growth inhibition (GI) [8]: inactive; growth inhibition (GI) [28]: Active; growth inhibition (GI) [31]: Active; growth inhibition (GI) [32]: Active; Activity [26]: Toxic; Activity [27]: Toxic
COc1ccc(/C=C/C(N)=S)cc1	23.56	23.26	63.8	3.09	12.9	20.3	inactive	Active	Active	Active	Active	inactive	inactive	inactive	inactive	–	60	54.61	Toxic	–	growth inhibition (GI) [11]: inactive; growth inhibition (GI) [28]: inactive; growth inhibition (GI) [24]: Active; Activity [29]: Toxic
